As a reminder, the IC50 is the concentration at which inhibition is half-maximal.

Each structure is given as a SMILES string. Active and inactive are the calls of the source. The calls are words filed in the database; no cut-off is given here.

Series [1] deals with Human immunodeficiency virus 1. The series is described as follows: Antiviral activity against HIV1 harboring reverse transcriptase […]/K103N double mutant infected in HEK293T cells transfected with plasmid VSV-G/pNL4-3.luc.R-E- assessed as inhibition of viral replication after 48 hrs by luciferase reporter gene assay relative HIV1. The format is functional, HEK-293T.
Series [2] can be described thus: Retention time of the compound by HPLC analysis. The format is physicochemical.
The subject of series [3] is Human immunodeficiency virus 1. The series is described as follows: Antiviral activity against HIV1 harboring reverse transcriptase K103N/P225H double mutant infected in HEK293T cells transfected with plasmid VSV-G/pNL4-3.luc.R-E- assessed as inhibition of viral replication after 48 hrs by luciferase reporter gene assay. It is filed as functional, organism-based, HEK-293T. A digest of the protocol:
(§1)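 VSV-G-pseudotyped single-cycle virus: VSVG plasmid plus env-deficient pNL4-3.luc.R⁻E⁻ vector (wild type or RT-mutant) co-transfected into HEK 293T by calcium phosphate. Medium changed at 16 h, supernatant collected 48 h post-transfection, normalised by p24 ELISA to 0.2 ng p24/mL. HEK 293T targets seeded a day ahead; compound added 15 min before virus. Cells lysed 48 h post-infection, luciferase read. IC50 from dose–infectivity curves.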

The test system of the next series is HEK-293T. The series is described as follows: Cytotoxicity against HEK293T cells at 10 uM after 48 hrs. It is filed as cell-based. The settings on record: human. The method, boiled down:
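HEK 293T cells incubated 48 h with compound at final 10 μM under the antiviral culture conditions, without virus. Viability read with a cell proliferation assay kit.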

Series [4] deals with Human immunodeficiency virus 1. The series is described as follows: Antiviral activity against HIV1 harboring reverse transcriptase Y181C mutant infected in HEK293T cells transfected with plasmid VSV-G/pNL4-3.luc.R-E- assessed as inhibition of viral replication after 48 hrs by luciferase reporter gene assay relative HIV1. The format is functional, HEK-293T.
The subject of series [5] is Human immunodeficiency virus 1. The series is described as follows: Antiviral activity against HIV1 harboring reverse transcriptase Y181C mutant infected in HEK293T cells transfected with plasmid VSV-G/pNL4-3.luc.R-E- assessed as inhibition of viral replication after 48 hrs by luciferase reporter gene assay. The format is functional, organism-based, HEK-293T. The method, boiled down: as §1

Series [6] concerns Human immunodeficiency virus 1. The series is described as follows: Antiviral activity against HIV1 harboring reverse transcriptase K103N/G190A double mutant infected in HEK293T cells transfected with plasmid VSV-G/pNL4-3.luc.R-E- assessed as inhibition of viral replication after 48 hrs by luciferase reporter gene assay. It is filed as functional, organism-based, HEK-293T. A digest of the protocol: as §1

The test system of series [7] is Human immunodeficiency virus 1. The series is described as follows: Antiviral activity against HIV1 harboring reverse transcriptase K103N/V108I double mutant infected in HEK293T cells transfected with plasmid VSV-G/pNL4-3.luc.R-E- assessed as inhibition of viral replication after 48 hrs by luciferase reporter gene assay. It is filed as functional, organism-based, HEK-293T. A digest of the protocol: as §1

The subject of series [8] is Human immunodeficiency virus 1. The series is described as follows: Antiviral activity against HIV1 harboring reverse transcriptase […]/K103N double mutant infected in HEK293T cells transfected with plasmid VSV-G/pNL4-3.luc.R-E- assessed as inhibition of viral replication after 48 hrs by luciferase reporter gene assay. It is filed as functional, organism-based, HEK-293T. The method, boiled down: as §1
In general terms: Reporter assays use an easily measured gene product as a stand-in for the process of interest.

Series [9] concerns Human immunodeficiency virus 1. The series is described as follows: Antiviral activity against HIV1 harboring reverse transcriptase K103N/G190A double mutant infected in HEK293T cells transfected with plasmid VSV-G/pNL4-3.luc.R-E- assessed as inhibition of viral replication after 48 hrs by luciferase reporter gene assay relative HIV1. It is filed as functional, HEK-293T.
Series [10] deals with Human immunodeficiency virus 1. The series is described as follows: Antiviral activity against HIV1 harboring reverse transcriptase Y188L mutant infected in HEK293T cells transfected with plasmid VSV-G/pNL4-3.luc.R-E- assessed as inhibition of viral replication after 48 hrs by luciferase reporter gene assay. It is filed as functional, organism-based, HEK-293T. A digest of the protocol: as §1

The test system of series [11] is Human immunodeficiency virus 1. The series is described as follows: Antiviral activity against HIV1 harboring reverse transcriptase K103N/V108I double mutant infected in HEK293T cells transfected with plasmid VSV-G/pNL4-3.luc.R-E- assessed as inhibition of viral replication after 48 hrs by luciferase reporter gene assay relative HIV1. It is filed as functional, HEK-293T.

For series [12], the system named is Human immunodeficiency virus 1. The series is described as follows: Antiviral activity against HIV1 harboring reverse transcriptase K103N/P225H double mutant infected in HEK293T cells transfected with plasmid VSV-G/pNL4-3.luc.R-E- assessed as inhibition of viral replication after 48 hrs by luciferase reporter gene assay relative HIV1. It is filed as functional, HEK-293T.

Series [13] has as its system Human immunodeficiency virus 1. The series is described as follows: Antiviral activity against HIV1 harboring reverse transcriptase Y188L mutant infected in HEK293T cells transfected with plasmid VSV-G/pNL4-3.luc.R-E- assessed as inhibition of viral replication after 48 hrs by luciferase reporter gene assay relative HIV1. The format is functional, HEK-293T.
In series [14] the test system is Human immunodeficiency virus 1. The series is described as follows: Antiviral activity against HIV1 harboring reverse transcriptase K103N mutant infected in HEK293T cells transfected with plasmid VSV-G/pNL4-3.luc.R-E- assessed as inhibition of viral replication after 48 hrs by luciferase reporter gene assay relative HIV1. The format is functional, HEK-293T.
Series [15] deals with Human immunodeficiency virus 1. The series is described as follows: Antiviral activity against wild type HIV1 infected in HEK293T cells transfected with plasmid VSV-G/pNL4-3.luc.R-E- assessed as inhibition of viral replication after 48 hrs by luciferase reporter gene assay. It is filed as functional, organism-based, HEK-293T. A digest of the protocol: as §1
For series [16], the system named is Human immunodeficiency virus 1. The series is described as follows: Antiviral activity against HIV1 infected in 293T cells assessed as time of 50% failure. It is filed as functional.
Series [17] relates to Human immunodeficiency virus 1. The series is described as follows: Antiviral activity against HIV1 harboring reverse transcriptase K103N mutant infected in HEK293T cells transfected with plasmid VSV-G/pNL4-3.luc.R-E- assessed as inhibition of viral replication after 48 hrs by luciferase reporter gene assay. The format is functional, organism-based, HEK-293T. The method, boiled down: as §1

The subject of series [18] is Human immunodeficiency virus 1. The series is described as follows: Antiviral activity against HIV1 at 10 uM. The format is functional, organism-based.
[19] abbreviates: Human immunodeficiency virus 1, HEK-293T, 48 h.
The mark [20] stands for this setting: Human immunodeficiency virus 1, HEK-293T, 48 h, read-out: IC50.

`COc1ccc(CNc2nc(-c3ccccc3Cl)c(Cc3ccccc3)s2)cc1`: the “fold change (FC)” value is given as 111 in series [1]; 17.2 in series [4]; 90.9 in series [9]; 17.8 in series [11]; 17 in [12]; over 217 in [13]. Also, in series [14], the “fold change (FC)” value stood at 5.2. Further, the Retention_time in series [2] is 26.43 min. Further, the IC50 in series [3] (setting [19]) is 0.78 µM; in series [5] (setting [19]) it was 0.79 µM; in series [6] (setting [19]), 4.18 µM; in [7] (setting [19]) it was 0.82 µM; in series [8] (setting [19]), 5.11 µM; in [10] (setting [19]) it was over 10 µM. The IC50 was 0.046 µM in series [15] (setting [20]) and 0.24 µM in series [17] (setting [19]). For the same compound, the Activity result in the series with HEK-293T is “Non-toxic”. Moreover, the Time in series [16] is 9 h.
In the case of `COc1ccc(CNc2nc(-c3ccccc3F)c(Cc3ccccc3)s2)cc1`, the “fold change (FC)” value in series [1] was 84.5; in [4], 20.3; in [9], 2.6; in series [11], 76.3; in [12] it was 77.6; in [13], over 161. Also, the “fold change (FC)” value in series [14] was found to be 8.7. The Retention_time in series [2] came to 24.29 min. In addition, the IC50 was 4.81 µM in [3] (setting [19]); 1.26 µM in series [5] (setting [19]); 0.16 µM in series [6] (setting [19]); 4.73 µM in [7] (setting [19]); 5.24 µM in series [8] (setting [19]); over 10 µM in [10] (setting [19]). Further, the figures for the IC50 in series [15] (setting [20]) and in series [17] (setting [19]) were 0.062 µM and 0.54 µM, respectively. Also, in the series on HEK-293T, the Activity result is recorded as “Non-toxic”. Also, in series [16], the Time turned out to be 8.6 h.
On to `Cc1ccnc2c1NC(=O)c1cccnc1N2C1CC1` [NEVIRAPINE], for which the “fold change (FC)” value is given as 161 in [1]; 2152 in [4]; over 322 in series [9]; 90 in [11]; 177 in series [12]; over 322 in series [13]. Also, the “fold change (FC)” value in [14] was found to be 519. Moreover, the IC50 in series [3] (hek-293t) was 5.48 µM; in [5] (hek-293t), 66.7 µM; in [6] (setting [19]), over 10 µM; in [7] (hek-293t), 2.8 µM; in series [8] (setting [19]), 5 µM; in series [10] (setting [19]), over 10 µM. Further, the IC50 amounted to 0.031 µM in series [15] (setting [20]) and 16.1 µM in series [17] (hek-293t). Also, in the series with HEK-293T, the Activity result is on record as “Non-toxic”. Further, the Time in series [16] was found to be 8.3 h.
Take `COc1ccc(-c2nc(N(C)C)sc2Cc2ccccc2)cc1`: the Retention_time in series [2] worked out at 35.28 min. In addition, the Activity result with HEK-293T is recorded as “Non-toxic”. In addition, the inhibition result in series [18] is “inactive”. In [15] (hek-293t), the IC50 result is “Not Active”.
On to `COc1ccc(CNc2nc(-c3ccc(F)cc3F)c(Cc3ccccc3)s2)cc1`, for which the “fold change (FC)” value in series [1] is 83.8; in [4], 22.8; in series [9] it was 6.3; in [11], 28.8; in series [12] it was 56.1; in series [13] it was over 156. The “fold change (FC)” value in series [14] worked out at 6.4. This compound had a Retention_time in series [2] of 17.37 min. Besides, the IC50 in series [3] (setting [19]) is 3.59 µM; in series [5] (setting [19]) it was 1.46 µM; in [6] (setting [19]), 0.4 µM; in series [7] (setting [19]), 1.84 µM; in series [8] (setting [19]) it was 5.36 µM; in series [10] (setting [19]), over 10 µM. Moreover, the IC50 in series [15] (setting [20]) worked out at 0.064 µM; in series [17] (setting [19]) it was 0.41 µM. Besides, in the series with HEK-293T, the Activity entry was “Non-toxic”. Also, in [16], the Time was found to be 8.6 h.
In the case of `O=C1Nc2ccc(Cl)cc2[C@@](C#CC2CC2)(C(F)(F)F)O1` [EFAVIRENZ], the “fold change (FC)” value turned out to be 2394 in [1]; 5.4 in series [4]; 538 in series [9]; 79.8 in series [11]; 154 in [12]; 461.5 in series [13]. Also, in series [14], the “fold change (FC)” value was 56. In addition, the half-maximal inhibitory concentration (IC50) in [3] (hek-293t) stood at 0.16 µM; in series [5] (hek-293t), 0.00565 µM; in [6] (hek-293t) it was 0.056 µM; in series [7] (hek-293t), 0.083 µM; in series [8] (hek-293t), 2.49 µM; in series [10] (hek-293t), 0.48 µM. In addition, the IC50 in series [15] (setting [20]) is 0.00084 µM; in [17] (hek-293t) it was 0.0588 µM. For the same compound, in the series with HEK-293T, the Activity result was “Non-toxic”. In addition, the Time in [16] amounted to 8.8 h.

The values are drawn from ChEMBL document CHEMBL3351628, “2,4,5-Trisubstituted thiazole derivatives: a novel and potent class of non-nucleoside inhibitors of wild type and mutant HIV-1 reverse transcriptase” (Eur J Med Chem, 2014).
